From PubChem BioAssay AID588422 (The Scripps Research Institute Molecular Screening Center, 2011)
Calls of active or inactive are those of the source.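 Rule for the calls: active = IC50 at or below 1 µM; inactive = the rest.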

Target: Protein-arginine deiminase type-4 (Homo sapiens) (UniProt Q9UM07)
Experiment: PAD4 enzyme inhibition potency, late-stage follow-up, biochemical, BAEE substrate, citrulline absorbance, 0-60 µM range (AID 588422)
Conditions: recombinant PAD4, BAEE citrulline colorimetric absorbance
How it was run: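 System – recombinant PAD4 · Amount – PAD4 enzyme at 0.2 µM · Reagent – BAEE substrate at 10 mM · Dosing – 7 doses up to 60 µM · Times – Enzyme–compound preincubation 15 min at 37 °C, then 15 min BAEE reaction · Detection – citrulline colour reaction, A540 · Control set – DMSO vehicle control · Replication – duplicates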

Sequence of Protein-arginine deiminase type-4 (Homo sapiens) (Q9UM07 whole entry, looked up): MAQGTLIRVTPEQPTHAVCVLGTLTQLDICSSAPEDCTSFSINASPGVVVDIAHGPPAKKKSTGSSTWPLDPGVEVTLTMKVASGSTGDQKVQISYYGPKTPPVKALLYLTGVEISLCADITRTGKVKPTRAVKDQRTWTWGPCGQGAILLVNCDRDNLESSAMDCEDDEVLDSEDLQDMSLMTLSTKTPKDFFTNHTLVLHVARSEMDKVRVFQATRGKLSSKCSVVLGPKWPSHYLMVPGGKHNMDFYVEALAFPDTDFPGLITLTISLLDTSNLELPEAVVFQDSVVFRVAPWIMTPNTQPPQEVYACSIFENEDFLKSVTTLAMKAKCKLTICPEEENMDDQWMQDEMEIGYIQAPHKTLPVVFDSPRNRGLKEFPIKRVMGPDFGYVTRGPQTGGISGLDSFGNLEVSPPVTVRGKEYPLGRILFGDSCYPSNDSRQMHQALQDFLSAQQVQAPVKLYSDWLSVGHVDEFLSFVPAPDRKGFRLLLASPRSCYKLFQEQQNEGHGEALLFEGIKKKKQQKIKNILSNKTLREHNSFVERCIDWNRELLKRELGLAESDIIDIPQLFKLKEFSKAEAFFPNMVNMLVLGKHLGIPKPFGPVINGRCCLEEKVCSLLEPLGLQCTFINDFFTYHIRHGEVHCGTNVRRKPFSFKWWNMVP

COC(=O)c1cccc(-c2ccc3c(n2)C(=O)C(Br)=CC3=O)n1
IC50: inactive
